This note sets out measurements from ChEMBL document CHEMBL3392997, “Interconversion of Functional Activity by Minor Structural Alterations in Nonpeptide AT2 Receptor Ligands” (ACS Med Chem Lett, 2015).

Structures are written as SMILES. Calls of active or inactive are those of the source. No cut-off for these calls is given here. A value given as a limit tells only on which side of the number the result lay.

Experiment [1] is described as follows: Binding affinity to AT2 receptor (unknown origin).
Experiment [2] has as its target T1, Type-2 angiotensin II receptor (Homo sapiens) (UniProt P50052).
T1 sequence (whole entry): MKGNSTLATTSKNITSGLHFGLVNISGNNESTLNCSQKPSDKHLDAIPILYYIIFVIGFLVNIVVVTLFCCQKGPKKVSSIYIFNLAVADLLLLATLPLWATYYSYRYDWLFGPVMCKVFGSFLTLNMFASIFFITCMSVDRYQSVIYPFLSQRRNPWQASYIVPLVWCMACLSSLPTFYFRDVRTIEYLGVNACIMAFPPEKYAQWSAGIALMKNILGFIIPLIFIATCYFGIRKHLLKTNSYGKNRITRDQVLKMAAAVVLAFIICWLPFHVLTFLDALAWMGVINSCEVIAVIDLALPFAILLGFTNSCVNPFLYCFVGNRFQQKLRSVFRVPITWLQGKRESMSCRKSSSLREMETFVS
Nature of the experiment: Agonist activity at AT2 receptor (unknown origin) expressed in NG108-15 cells assessed as induction of neurite outgrowth at 10 nM after 3 days by phase contrast microscopy. It is filed as cell-based. The procedure, abridged:
(§1)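 Undifferentiated NG108-15 cells were plated at 3.6×10^4 cells per 35 mm dish and cultured 3 days with agent alone, or with 10 μM PD 123,319 or 100 nM Ang II. Phase-contrast micrographs were taken. A cell with at least one neurite longer than its cell body scored positive, expressed as percent of total cells counted (at least 400). Two-way ANOVA.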

Experiment [3] deals with T1, Type-2 angiotensin II receptor (Homo sapiens). In words: Agonist activity at AT2 receptor (unknown origin) expressed in NG108-15 cells assessed as induction of neurite outgrowth at 10 nM after 3 days in presence of 10 uM AT2 receptor antagonist PD 123,319 by phase contrast microscopy. In kind it is cell-based. An outline of the steps: as §1
Experiment [4] deals with T2, Type-1 angiotensin II receptor (Homo sapiens, UniProt P30556).
T2 sequence (P30556 whole entry): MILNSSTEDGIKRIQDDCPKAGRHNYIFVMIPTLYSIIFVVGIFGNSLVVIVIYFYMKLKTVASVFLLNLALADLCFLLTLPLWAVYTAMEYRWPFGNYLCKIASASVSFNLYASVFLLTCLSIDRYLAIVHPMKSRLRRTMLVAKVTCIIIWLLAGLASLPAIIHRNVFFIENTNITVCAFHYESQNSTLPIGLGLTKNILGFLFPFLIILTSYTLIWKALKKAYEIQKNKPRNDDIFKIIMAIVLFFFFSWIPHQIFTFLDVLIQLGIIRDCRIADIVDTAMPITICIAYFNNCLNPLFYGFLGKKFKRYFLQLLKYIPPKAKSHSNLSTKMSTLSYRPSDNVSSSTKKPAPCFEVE
In words: Displacement of [125I]-[Sar1,Leu8]angiotensin II from human AT1 receptor expressed in african green monkey COS7 cells. In kind it is cell-based, COS-7.

Experiment [5] has as its target T1, Type-2 angiotensin II receptor (Homo sapiens). The settings on record: NG108-15, 10 uM.
Experiment [6] deals with T3, Type-1 angiotensin II receptor A (Rattus norvegicus, UniProt P25095).
T3 sequence (P25095 whole entry): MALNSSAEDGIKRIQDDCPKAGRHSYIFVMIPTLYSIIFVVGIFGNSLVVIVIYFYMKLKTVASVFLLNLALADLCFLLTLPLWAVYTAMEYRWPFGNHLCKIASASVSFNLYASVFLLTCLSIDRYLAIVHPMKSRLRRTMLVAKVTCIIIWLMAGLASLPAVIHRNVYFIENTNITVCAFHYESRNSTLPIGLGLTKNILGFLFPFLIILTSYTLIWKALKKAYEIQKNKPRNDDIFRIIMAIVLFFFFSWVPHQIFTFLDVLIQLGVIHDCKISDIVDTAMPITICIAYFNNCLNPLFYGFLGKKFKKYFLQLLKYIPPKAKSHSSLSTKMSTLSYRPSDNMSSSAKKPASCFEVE
In words: Displacement of [125I]-Ang II from AT1 receptor in rat liver membranes after 2 hrs by gamma-counting method. It is filed as cell membranes, Membrane.

Experiment [7] concerns the target T1, Type-2 angiotensin II receptor (Homo sapiens). In words: Agonist activity at AT2 receptor (unknown origin) expressed in NG108-15 cells assessed as induction of neurite outgrowth at 100 nM after 3 days by phase contrast microscopy. It is filed as cell-based. An outline of the steps: as §1
Experiment [8] has the same target. In words: Antagonist activity against AT2 receptor (unknown origin) expressed in NG108-15 cells assessed as reduction in angiotension-2-induced neurite outgrowth at 10 nM after 3 days by phase contrast microscopy. It is filed as cell-based. An outline of the steps:
as §1

As to `CCCCOC(=O)NS(=O)(=O)c1ccc(CCC)cc1-c1ccc(Cn2c(CC)nc3c(C)cc(C)nc32)cc1`, the IC50 in experiment [1] came out at 4.2 nM.

`CCCCOC(=O)NS(=O)(=O)c1cc(CC(C)C)ccc1-c1cccc(Cn2ccnc2)c1`: in experiment [2], the result was Active. The outcome in experiment [3] was inactive.

`CCCCOC(=O)NS(=O)(=O)c1cc(CC(C)C)ccc1-c1ccc(Cn2ccnc2)cc1`: in experiment [2], the outcome was Active. Further, in experiment [3], the outcome was inactive.

As to `CCCCOC(=O)NS(=O)(=O)c1ccc(CC(C)C)cc1-c1ccc(Cn2c(CC)nc3c(C)cc(C)nc32)cc1`, the figures for the IC50 in experiment [4] and in experiment [1] were 2.1 nM and 0.7 nM, respectively.

`Cc1cc(Cn2cnc3c2C[C@@H](C(=O)O)N(C(=O)C(c2ccccc2)c2ccccc2)C3)ccc1N(C)C`: the inhibition entry in experiment [5] is “Active”.

Consider `CCCCOC(=O)NS(=O)(=O)c1sc(CC(C)C)cc1-c1ccc(Cn2ccnc2)cc1` [BULOXIBUTID], for which, in experiment [6], the Ki was > 10000 nM.

Turning to `CCCCOC(=O)NS(=O)(=O)c1ccc(CC(C)C)cc1-c1cccc(Cn2ccnc2)c1`, the result in experiment [2] and in experiment [7] was inactive. In experiment [8], the inhibition entry is “Active”.

Consider `CCCCOC(=O)NS(=O)(=O)c1ccc(CC(C)C)cc1-c1ccc(Cn2ccnc2)cc1`, for which, in experiment [2], the result was Active. Besides, the outcome in experiment [3] was inactive.
